In ChEMBL document CHEMBL1152134, “Synthetic chalcones as efficient inhibitors of Mycobacterium tuberculosis protein tyrosine phosphatase PtpA” (Bioorg Med Chem Lett, 2008):

Target: T1, Low molecular weight protein-tyrosine phosphatase A (Mycobacterium tuberculosis, UniProt P9WIA1)
T1 sequence (P9WIA1 whole entry): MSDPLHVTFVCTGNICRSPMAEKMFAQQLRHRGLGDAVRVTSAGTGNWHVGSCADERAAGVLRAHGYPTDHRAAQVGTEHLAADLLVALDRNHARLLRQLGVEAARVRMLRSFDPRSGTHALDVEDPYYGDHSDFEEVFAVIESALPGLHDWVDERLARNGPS
Test: Inhibition of Mycobacterium tuberculosis recombinant protein tyrosine phosphatase

Q: With `COc1ccc(OC)c(C(=O)/C=C/c2ccc3ccccc3c2)c1` as the compound, how does the IC50 read?
A: 8.4 µM

Q: For `COc1ccc(C(=O)/C=C/c2ccc3ccccc3c2)cc1OC`, which IC50 is on record?
A: 23.1 µM

Q: Which IC50 does the source give for `COc1ccc(OC)c(C(=O)/C=C/c2cccc3ccccc23)c1` here?
A: 39.5 µM

Q: How did the IC50 turn out when `O=C(/C=C/c1cccc2ccccc12)c1ccccc1O` was run?
A: 50.7 µM

Target: T2, Low molecular weight protein-tyrosine phosphatase A (Mycobacterium tuberculosis) (UniProt P9WIA1)
T2 sequence (whole entry): T1 sequence (P9WIA1 whole entry)
Test: Inhibition of Mycobacterium tuberculosis recombinant protein tyrosine phosphatase assessed as enzyme activity at 25 uM
Design: scale not given: the % may be the effect or the level left
Procedure, shortened: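 His-tagged recombinant M. tuberculosis PtpA expressed from pET28a. Compound diluted in 25 mM bis-Tris–HCl pH 8.0, 20 mM imidazole pH 7.0, 40 mM DTT and 40 mM pNPP substrate; enzyme added to start. Incubated 20 min at 37 °C, absorbance at 410 nm read every 2 min. Controls: no enzyme; enzyme with DMSO. Percent activity averaged from two experiments in triplicate.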

Q: With `O=C(/C=C/c1ccc2ccccc2c1)c1ccc([N+](=O)[O-])cc1` as the compound, how does the Activity read?
A: 89%

Q: With `COc1cc(OC)c(C(=O)/C=C/c2ccc3ccccc3c2)c(OC)c1` as the compound, how does the Activity read?
A: 104%

Q: `O=C(/C=C/c1ccc2ccccc2c1)c1ccc(Br)cc1` was tested. Which Activity did it give?
A: 89.2%

Q: `COC1C=C(C(=O)/C=C/c2ccc3ccccc3c2)C=CC1O` (centres undefined) was tested. Which Activity did it give?
A: 61%

Q: Which Activity does the source give for `COc1cc(C(=O)/C=C/c2cccc3ccccc23)cc(OC)c1OC` here?
A: 102%

Q: `O=C(/C=C/c1cccc2ccccc12)c1ccc(Br)cc1` was tested. Which Activity did it give?
A: 75%

Q: How did the Activity turn out when `COc1cc(O)c(C(=O)/C=C/c2cccc([N+](=O)[O-])c2)c(OC)c1` was run?
A: 92%

Q: `COc1ccc(OC)c(C(=O)/C=C/c2ccc3ccccc3c2)c1` was tested. Which Activity did it give?
A: 42.5%

Q: How did the Activity turn out when `COc1cc(O)c(C(=O)/C=C/c2cccc3ccccc23)c(OC)c1` was run?
A: 84.4%

Q: `COc1ccc(C(=O)/C=C/c2ccc3ccccc3c2)cc1OC` was tested. Which Activity did it give?
A: 31.5%

Q: How did the Activity turn out when `O=C(/C=C/c1ccc2c(c1)OCO2)c1ccccc1O` was run?
A: 103%

Q: Which Activity does the source give for `COc1cc(O)c(C(=O)/C=C/c2cccc(Cl)c2)c(OC)c1` here?
A: 87%

Q: Which Activity does the source give for `COc1cc(OC)c(C(=O)/C=C/c2cccc([N+](=O)[O-])c2)c(OC)c1` here?
A: 100%

Q: For `COc1ccc(OC)c(C(=O)/C=C/c2ccc3c(c2)OCO3)c1`, which Activity is on record?
A: 91.3%

Q: With `O=C(/C=C/c1cccc2ccccc12)c1ccccc1` as the compound, how does the Activity read?
A: 62.7%

Q: `O=C(/C=C/c1ccc2c(c1)OCO2)c1ccc(Br)cc1` was tested. Which Activity did it give?
A: 86%

Q: How did the Activity turn out when `COc1ccc(OC)c(C(=O)/C=C/c2cccc3ccccc23)c1` was run?
A: 54%

Q: For `COc1cc(C(=O)/C=C/c2ccc3c(c2)OCO3)ccc1O`, which Activity is on record?
A: 80%

Q: `O=C(/C=C/c1ccc2c(c1)OCO2)c1cccc([N+](=O)[O-])c1` was tested. Which Activity did it give?
A: 74%

Q: How did the Activity turn out when `O=C(/C=C/c1cccc2ccccc12)c1ccc([N+](=O)[O-])cc1` was run?
A: 82%

Q: How did the Activity turn out when `O=C(/C=C/c1ccc2ccccc2c1)c1ccccc1O` was run?
A: 74.6%

Q: With `O=C(/C=C/c1ccc2c(c1)OCO2)c1ccccc1` as the compound, how does the Activity read?
A: 103%

Q: How did the Activity turn out when `O=C(/C=C/c1cccc2ccccc12)c1ccccc1O` was run?
A: 24%

Q: For `O=C(/C=C/c1cccc2ccccc12)c1cccc([N+](=O)[O-])c1`, which Activity is on record?
A: 88%

Q: Which Activity does the source give for `O=C(/C=C/c1ccc2c(c1)OCO2)c1ccc([N+](=O)[O-])cc1` here?
A: 80.5%

Q: `COc1ccc(C(=O)/C=C/c2cccc3ccccc23)c(OC)c1` was tested. Which Activity did it give?
A: 80%

Q: For `COc1ccc(C(=O)/C=C/c2cccc3ccccc23)cc1`, which Activity is on record?
A: 82.4%

Q: How did the Activity turn out when `COc1cc(OC)c(C(=O)/C=C/c2cccc(Cl)c2)c(OC)c1` was run?
A: 98%

Q: Which Activity does the source give for `COc1cc(C(=O)/C=C/c2ccc3ccccc3c2)cc(OC)c1OC` here?
A: 109%

Q: `O=C(/C=C/c1ccc2ccccc2c1)c1cccc([N+](=O)[O-])c1` was tested. Which Activity did it give?
A: 84%

Q: With `COc1ccc(C(=O)/C=C/c2ccc3c(c2)OCO3)cc1` as the compound, how does the Activity read?
A: 94%

Q: With `COc1cc(OC)c(C(=O)/C=C/c2ccc(Cl)c(Cl)c2)c(OC)c1` as the compound, how does the Activity read?
A: 99%

Q: With `COc1cc(C(=O)/C=C/c2ccc3c(c2)OCO3)cc(OC)c1OC` as the compound, how does the Activity read?
A: 82.4%

Q: How did the Activity turn out when `COc1ccc(C(=O)/C=C/c2ccc3c(c2)OCO3)cc1OC` was run?
A: 99%

Q: How did the Activity turn out when `O=C(/C=C/c1cccc2ccccc12)c1cccc(O)c1` was run?
A: 79.5%
